{"data": "Published values gathered from unrelated publications", "OPRK1": "Kappa-type opioid receptor (OPRK1, Homo sapiens, UniProt P41145)", "note": "Protocols differ between the studies behind these lines."}
{"Compound": "C[C@@H](NC(=O)[C@@H](N)Cc1ccc(O)cc1)C(=O)NCC(=O)N[C@@H](Cc1ccccc1)C(=O)N(C)CCC[C@@]1(c2ccc(F)cc2)OCc2cc(C#N)ccc21", "target": "OPRK1", "effect on": "cell-free assay", "Ki [nM]": 86}
{"Compound": "Cc1cc(O)cc(C)c1C[C@H](N)C(=O)N1CCc2ccc(Cc3ccccc3N)cc2C1", "target": "OPRK1", "effect on": "ligand displacement", "technique": "radioligand", "setting": "cell membranes", "Ki [nM]": 25}
{"Compound": "Fc1ccccc1CC(c1ccccc1)N1CCCC1 (centres unmarked)", "target": "OPRK1", "effect on": "ligand displacement", "technique": "radioligand", "Ki [nM]": 642}
{"Compound": "Cc1ccc(Cc2ccc3c(c2)CN(C(=O)[C@@H](N)Cc2c(C)cc(O)cc2C)CC3)cc1", "target": "OPRK1", "effect on": "ligand displacement", "technique": "radioligand", "setting": "cell membranes", "Ki [nM]": 233}
{"Compound": "CC(=O)Nc1ccccc1-c1cnc2c(c1)C[C@@]1(OCCCc3ccccc3)[C@H]3Cc4ccc(O)c5c4[C@@]1(CCN3CC1CC1)[C@H]2O5", "target": "OPRK1", "effect on": "cell-free assay", "Ki [nM]": 13.5}
{"Compound": "COc1ccsc1CNCC[C@@]1(c2ccccn2)CCOC2(CCCC2)C1", "target": "OPRK1", "effect on": "cell-free assay", "Ki [nM]": 2700}
{"Compound": "C[C@H]1[C@H]2Cc3ccc(O)cc3[C@]1(C)CCN2CC1CC1", "target": "Kappa-type opioid receptor (OPRK1, Homo sapiens, UniProt P41145, I135L)", "effect on": "cell-free assay", "Ki [nM]": 2.95}
{"Compound": "Oc1ccc2c3c1O[C@H]1c4ncc(-c5ccccc5)cc4C[C@@]4(OCCCc5cccnc5)[C@@H](C2)N(CC2CC2)CC[C@]314", "target": "OPRK1", "effect on": "cell-free assay", "Ki [nM]": 5.3}
{"Compound": "CN[C@]1(c2ccccc2Cl)CCCCC1=O", "target": "OPRK1", "effect on": "ligand displacement", "technique": "radioligand", "Ki [nM]": 8500}
{"Compound": "CCCC[C@@H](NC(=O)[C@@H](N)Cc1ccc(O)cc1)C(=O)NCC(=O)N[C@@H](Cc1ccc(F)cc1)C(=O)N(C)CCC[C@@]1(c2ccc(F)cc2)OCc2cc(C#N)ccc21", "target": "OPRK1", "effect on": "cell-free assay", "Ki [nM]": 68}
{"Compound": "Cc1cc(O)cc(C)c1C[C@H](N)C(=O)N1CCc2ccc(Cc3ccccc3[N+](=O)[O-])cc2C1", "target": "OPRK1", "effect on": "ligand displacement", "technique": "radioligand", "setting": "cell membranes", "Ki [nM]": 2.6}
{"Compound": "CC[C@H](C)[C@H](NC(=O)[C@H](CCCNC(=N)N)NC(=O)[C@H](CC(C)C)NC(=O)[C@@H](N)Cc1ccccc1)C(=O)N[C@@H](CCCNC(=N)N)C(=O)N1CCC[C@H]1C(=O)N[C@@H](CCCCN)C(=O)O", "target": "OPRK1", "effect on": "ligand displacement", "technique": "radioligand", "Ki [nM]": "> 10000"}
{"Compound": "Cc1cc(O)cc(C)c1C[C@H](N)C(=O)N1CCc2ccc(Cc3ccc([N+](=O)[O-])cc3)cc2C1", "target": "OPRK1", "effect on": "ligand displacement", "technique": "radioligand", "setting": "cell membranes", "Ki [nM]": 22}
{"Compound": "C[C@@H](NC(=O)[C@@H](N)Cc1ccc(O)cc1)C(=O)NCC(=O)N[C@@H](Cc1ccc(Cl)cc1)C(=O)N(C)CCC[C@@]1(c2ccc(F)cc2)OCc2cc(C#N)ccc21", "target": "OPRK1", "effect on": "cell-free assay", "Ki [nM]": 43}
